In data set [1] the target is T1, Endothelin receptor type B (Homo sapiens, UniProt P24530).
T1 sequence (P24530 whole entry): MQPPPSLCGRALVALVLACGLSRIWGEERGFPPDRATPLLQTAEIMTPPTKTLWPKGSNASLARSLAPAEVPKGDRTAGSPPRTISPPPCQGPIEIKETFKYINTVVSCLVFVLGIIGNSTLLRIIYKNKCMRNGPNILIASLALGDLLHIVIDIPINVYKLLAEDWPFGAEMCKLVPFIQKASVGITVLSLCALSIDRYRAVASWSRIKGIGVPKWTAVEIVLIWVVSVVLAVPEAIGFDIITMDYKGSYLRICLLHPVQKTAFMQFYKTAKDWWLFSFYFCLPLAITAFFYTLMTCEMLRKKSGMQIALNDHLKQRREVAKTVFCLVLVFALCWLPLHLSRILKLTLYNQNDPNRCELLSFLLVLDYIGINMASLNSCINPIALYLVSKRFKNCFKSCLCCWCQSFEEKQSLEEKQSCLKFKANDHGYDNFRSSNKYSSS
Briefly: In vitro inhibition of endothelin binding to human Endothelin B receptor using [125I]-labeled ET-1 competition assay. An outline of the steps:
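Membranes (0.75 mg/tube) from COS 7 cells transfected with human ETB. Buffer 30 mM HEPES pH 7.4, 150 mM NaCl, 5 mM MgCl2, 0.05% bacitracin, final 0.25% DMSO. Tracer 4 pM [125I]ET-1, nonspecific binding with 100 nM ET-1. Incubated 16–18 h at 24 °C, bound radioactivity gamma-counted. Run in triplicate.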

Data set [2] addresses T2, Endothelin-1 receptor (Homo sapiens, UniProt P25101).
T2 sequence (P25101 whole entry): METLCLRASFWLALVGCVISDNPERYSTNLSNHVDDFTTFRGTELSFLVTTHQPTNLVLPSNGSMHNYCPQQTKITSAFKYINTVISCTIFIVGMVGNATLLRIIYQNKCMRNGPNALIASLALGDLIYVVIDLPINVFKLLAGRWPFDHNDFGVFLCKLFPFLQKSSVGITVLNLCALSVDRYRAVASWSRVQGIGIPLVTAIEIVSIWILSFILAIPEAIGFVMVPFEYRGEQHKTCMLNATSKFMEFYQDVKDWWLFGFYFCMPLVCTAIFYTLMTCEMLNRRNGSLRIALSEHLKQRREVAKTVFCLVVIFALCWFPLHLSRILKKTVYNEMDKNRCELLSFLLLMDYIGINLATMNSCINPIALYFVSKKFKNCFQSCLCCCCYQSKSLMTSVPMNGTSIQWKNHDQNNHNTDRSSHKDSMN
In words: In vitro inhibition of endothelin binding to human Endothelin A receptor using [125I]-labeled ET-1 competition assay. An outline of the steps: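 Membranes from confluent TE 671 cells (endogenous human ETA), DNase-treated, 3 mg/tube. Buffer 30 mM HEPES pH 7.4, 150 mM NaCl, 5 mM MgCl2, 0.05% bacitracin, final 0.25% DMSO. Tracer 4 pM [125I]ET-1, nonspecific binding with 100 nM ET-1. Incubated 16–18 h at 24 °C, centrifuged, bound radioactivity gamma-counted. Run in triplicate.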

For data set [3], the system named is Rattus norvegicus. Briefly: % inhibition of ET-1 induced pressor response in conscious rats 30 min after intravenous administration of 15 mg/kg of the compound. The data set is classed as functional. As to conditions: 0.5 h. The method, boiled down:
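Conscious rats rested 60 min in a restrainer. Autonomic blockade by iv atropine methyl nitrate (3 mg/kg) plus propranolol (2 mg/kg). Vehicle was 1 M Tris base or sodium bicarbonate. Control iv bolus ET-1 challenge ([…]), antagonist iv bolus once MAP returned to baseline, second ET-1 challenge 30 min later. Inhibition = 100 × (control − antagonist max pressor response)/control max pressor response.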

Data set [4] is described as follows: Compound at dose 60 mg/kg was administered to rats and Serum half life was determined. The data set is classed as ADME, organism-based. The arrangement: dose 60 mg/kg. The conditions noted are these: rat.
Data set [5] in a line: Compound at dose 60 mg/kg was administered to rats and Serum half life was determined; range = 2.5-3 h. Format: ADME, organism-based. The arrangement: dose 60 mg/kg. As to conditions: rat.

Each structure is given as a SMILES string.

Consider `Cc1noc(NS(=O)(=O)c2ccsc2C(=O)Nc2cc3c(cc2C#N)OCO3)c1Cl`, for which the IC50 in data set [1] turned out to be 40400 nM; in data set [2] it was 3.4 nM. For the same compound, testing at 15 mg/kg in data set [3] gave an inhibition in vivo of 20%. The same compound gave a half-life in data set [4] of 2.5 h. In data set [2], `Cc1ccc(NC(=O)c2sccc2S(=O)(=O)Nc2onc(C)c2Cl)cc1` had an IC50 of 15 nM.

For `Cc1noc(NS(=O)(=O)c2ccsc2C(=O)Nc2ccc3c(c2)OCO3)c1Br`, the IC50 in data set [1] was 10100 nM; in data set [2] it was 19 nM. Take `CC(=O)c1cc2c(cc1NC(=O)c1sccc1S(=O)(=O)Nc1onc(C)c1Cl)OCO2`: the half-life in data set [5] was 3 h. Also, the half-maximal inhibitory concentration (IC50) in data set [1] stood at 32600 nM; in data set [2], 10 nM. Moreover, the inhibition in vivo at 15 mg/kg in data set [3] was determined as 18%. In the case of `COc1cccc(NC(=O)c2sccc2S(=O)(=O)Nc2onc(C)c2Br)c1`, the half-inhibitory concentration (IC50) in data set [1] worked out at 63100 nM; in data set [2] it was 85 nM. As to `COc1ccccc1NC(=O)c1sccc1S(=O)(=O)Nc1onc(C)c1Br`, the IC50 came out at 61700 nM in data set [1] and 132 nM in data set [2]. As to `CC(=O)c1cc2c(cc1NC(=O)c1sccc1S(=O)(=O)Nc1onc(C)c1C)OCO2`, the IC50 was greater than 100000 nM in data set [1] and 31 nM in data set [2]. Turning to `COC(=O)c1cc(OC)c(OC)cc1NC(=O)c1sccc1S(=O)(=O)Nc1onc(C)c1Cl`, the concentration for half-maximal inhibition (IC50) in data set [1] was greater than 100000 nM; in data set [2], 549 nM.

Turning to `CCC(C)c1ccc(NC(=O)c2sccc2S(=O)(=O)Nc2onc(C)c2Br)cc1` (stereo not drawn), the concentration for half-maximal inhibition (IC50) in data set [1] is 5890 nM; in data set [2], 54 nM. The like results for `COc1cc(NC(=O)c2sccc2S(=O)(=O)Nc2onc(C)c2Cl)c(C(=O)O)cc1OC` were, in that order, greater than 100000 nM and 1430 nM. Turning to `CC(=O)OCCOc1cc2c(cc1NC(=O)c1sccc1S(=O)(=O)Nc1onc(C)c1Cl)OCO2`, the IC50 came out at 15800 nM in data set [1] and 6.1 nM in data set [2].

For the compound `COc1ccc(NC(=O)c2sccc2S(=O)(=O)Nc2onc(C)c2Br)cc1`, the IC50 in data set [1] amounted to 30200 nM; in data set [2], 24 nM. On to `Cc1ccc(NC(=O)c2sccc2S(=O)(=O)Nc2onc(C)c2Br)cc1`, for which the half-maximal inhibitory concentration (IC50) in data set [1] stood at 9120 nM; in data set [2] it was 12 nM. Consider `COc1cc(C#N)c(NC(=O)c2sccc2S(=O)(=O)Nc2onc(C)c2Cl)cc1OC`, for which the 50% inhibitory concentration (IC50) in data set [1] amounted to 12200 nM; in data set [2], 3.9 nM.

For `Cc1nnc(NC(=O)c2sccc2S(=O)(=O)Nc2onc(C)c2Cl)s1`, the half-maximal inhibitory concentration (IC50) in data set [1] is greater than 100000 nM; in data set [2], 1290 nM. In turn, `Cc1noc(NS(=O)(=O)c2ccsc2C(N)=O)c1Br` returned a half-inhibitory concentration (IC50) in data set [1] greater than 100000 nM.

For the compound `COc1cc(NC(=O)c2sccc2S(=O)(=O)Nc2onc(C)c2Cl)c(C(N)=O)cc1OC`, the IC50 was found to be 61000 nM in data set [1] and 10.8 nM in data set [2]. In turn, `Cc1cc2c(cc1NC(=O)c1sccc1S(=O)(=O)Nc1onc(C)c1Cl)OCO2` returned an IC50 in data set [1] of 35500 nM. Turning to `Cc1noc(NS(=O)(=O)c2ccsc2C(=O)Nc2cc3c(cc2CC(=O)N(C)C)OCO3)c1Cl`, the 50% inhibitory concentration (IC50) in data set [2] is 9.3 nM. Turning to `COc1cccc(NCc2sccc2S(=O)(=O)Nc2onc(C)c2Br)c1`, the IC50 in data set [1] was determined as 7590 nM; in data set [2] it was 933 nM. `Cc1noc(NS(=O)(=O)c2ccsc2C(=O)NCc2ccccc2)c1Br`: the figures for the IC50 in data set [1] and in data set [2] were 97700 nM and 229 nM, respectively.

Take `Cc1noc(NS(=O)(=O)c2ccsc2C(=O)Nc2cc3c(cc2CC#N)OCO3)c1Cl`: the 50% inhibitory concentration (IC50) in data set [1] turned out to be 25700 nM; in data set [2], 3.8 nM. For `Cc1noc(NS(=O)(=O)c2ccsc2C(=O)Nc2ccc(C(C)(C)C)cc2)c1Br` the same measures were 6920 nM and 47 nM.

Take `COc1ccc(NC(=O)c2sccc2S(=O)(=O)Nc2onc(C)c2Cl)c(OC)c1`: the figures for the half-maximal inhibitory concentration (IC50) in data set [1] and in data set [2] were 51900 nM and 15 nM, respectively. For `Cc1noc(NS(=O)(=O)c2ccsc2C(=O)Nc2ccc(-c3ccccc3)cc2)c1Br` the same measures were 8710 nM and 977 nM. With `Cc1noc(NS(=O)(=O)c2ccsc2C(=O)Nc2ccccc2C(=O)O)c1Br`, the values for the concentration for half-maximal inhibition (IC50) in data set [1] and in data set [2] were 19500 nM and 214 nM, respectively. As to `Cc1noc(NS(=O)(=O)c2ccsc2C(=O)Nc2ccc(O)nn2)c1Br`, the half-inhibitory concentration (IC50) in data set [2] was determined as 65 nM. As to `Cc1ccc(NC(=O)c2sccc2S(=O)(=O)Nc2onc(C)c2Cl)nc1`, the IC50 in data set [1] amounted to 44700 nM; in data set [2] it was 13 nM. Turning to `Cc1noc(NS(=O)(=O)c2ccsc2C(=O)Nc2ccccc2)c1Br`, the IC50 amounted to 77600 nM in data set [1] and 166 nM in data set [2]. In the case of `Cc1ccc(NC(=O)c2sccc2S(=O)(=O)Nc2onc(C)c2C)cc1`, the IC50 in data set [1] was determined as 67600 nM; in data set [2] it was 32 nM. For `CCCCc1ccc(NC(=O)c2sccc2S(=O)(=O)Nc2onc(C)c2Br)cc1`, the values for the IC50 in data set [1] and in data set [2] were 6170 nM and 200 nM, respectively. `Cc1noc(NS(=O)(=O)c2ccsc2C(=O)Nc2cccc(C(=O)O)c2)c1Br` returned an IC50 in data set [1] of 117000 nM. On to `Cc1noc(NS(=O)(=O)c2ccsc2C(=O)Nc2ccc(C(C)C)cc2)c1Br`, for which the half-maximal inhibitory concentration (IC50) in data set [1] was 4370 nM; in data set [2], 20 nM.

As for `CCc1ccc(NC(=O)c2sccc2S(=O)(=O)Nc2onc(C)c2Br)cc1`, the IC50 in data set [1] came to 7410 nM; in data set [2], 17 nM. The like results for `Cc1ccccc1NC(=O)c1sccc1S(=O)(=O)Nc1onc(C)c1Br` were, in that order, greater than 100000 nM and 27 nM. Turning to `Cc1noc(NS(=O)(=O)c2ccsc2C(=O)N(C)c2ccccc2)c1Br`, the IC50 in data set [1] was greater than 100000 nM; in data set [2], 1910 nM. Turning to `Cc1noc(NS(=O)(=O)c2ccsc2C(=O)Nc2cc3c(cc2OCCO)OCO3)c1Cl`, the half-maximal inhibitory concentration (IC50) in data set [1] was 14400 nM; in data set [2], 5.1 nM.

As for `Cc1noc(NS(=O)(=O)c2ccsc2C(=O)Nc2cc3c(cc2CCCO)OCO3)c1Cl`, the IC50 in data set [1] came to 9080 nM; in data set [2], 6 nM. Consider `Cc1ccc(NC(=O)c2sccc2S(=O)(=O)Nc2onc(C)c2Cl)c(O)c1`, for which the values for the half-maximal inhibitory concentration (IC50) in data set [1] and in data set [2] were 8240 nM and 6.6 nM, respectively. In the case of `Cc1noc(NS(=O)(=O)c2ccsc2C(=O)Nc2cccc(O)c2)c1Br`, the concentration for half-maximal inhibition (IC50) in data set [1] worked out at 67500 nM; in data set [2], 146 nM.

In the case of `Cc1cccc(NC(=O)c2sccc2S(=O)(=O)Nc2onc(C)c2Br)c1`, the results for the IC50 in data set [1] and in data set [2] were 67400 nM and 104 nM, respectively. As to `Cc1cc(NC(=O)c2sccc2S(=O)(=O)Nc2onc(C)c2Cl)no1`, the IC50 in data set [2] is 57 nM.

Regarding `COc1ccc(NC(=O)c2sccc2S(=O)(=O)Nc2onc(C)c2Cl)c(C)c1`, the 50% inhibitory concentration (IC50) in data set [1] was found to be 14000 nM; in data set [2], 2.6 nM.
